For 18 compounds, EC50 and IC50 results are on record in BindingDB's records for doi:10.1021/acs.jnatprod.7b00271 (University of Eastern Piedmont, 2017).

pEC50, pIC50: −log10 of the molar value.

The target of assay [1] is T1, Nuclear factor erythroid 2-related factor 2 (Homo sapiens, UniProt Q16236).
T1 sequence (Q16236 whole entry): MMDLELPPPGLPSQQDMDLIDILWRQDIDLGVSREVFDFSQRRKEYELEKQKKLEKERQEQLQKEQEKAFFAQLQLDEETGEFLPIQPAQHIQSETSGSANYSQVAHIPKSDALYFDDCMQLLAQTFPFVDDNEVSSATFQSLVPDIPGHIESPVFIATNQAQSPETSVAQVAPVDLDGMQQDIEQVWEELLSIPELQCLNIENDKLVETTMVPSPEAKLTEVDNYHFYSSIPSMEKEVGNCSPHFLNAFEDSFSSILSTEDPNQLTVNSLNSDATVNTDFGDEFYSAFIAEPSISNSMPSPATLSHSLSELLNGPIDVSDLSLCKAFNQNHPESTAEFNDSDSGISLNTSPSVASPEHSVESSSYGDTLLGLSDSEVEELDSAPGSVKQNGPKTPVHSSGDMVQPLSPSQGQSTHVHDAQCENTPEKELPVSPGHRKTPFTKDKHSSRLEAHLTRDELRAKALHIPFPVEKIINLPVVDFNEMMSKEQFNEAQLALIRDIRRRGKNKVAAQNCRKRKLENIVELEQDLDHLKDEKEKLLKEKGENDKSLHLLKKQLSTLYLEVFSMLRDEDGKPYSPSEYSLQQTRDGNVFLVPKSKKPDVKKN
The assay is described as follows: Activation of Nrf2 (unknown origin) expressed in human HaCaT-ARE-luc cells after 6 hrs by luciferase reporter gene assay. The procedure, abridged:
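HaCaT-ARE-Luc keratinocytes in DMEM with 10% FBS, 37 °C, 5% CO2, exposed to compounds for 6 h. Cells then washed with PBS and lysed (Tris-phosphate pH 7.8, MgCl2, DTT, Triton X-100, glycerol, 15 min RT). Luciferase RLU read on the supernatant and EC50 derived. Mean of at least five independent experiments.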
In general terms: In a reporter assay the amount or activity of a reporter protein is the signal.

For assay [2], the target named is Signal transducer and activator of transcription 3 (Homo sapiens, UniProt P40763). The assay is described as follows: Inhibition of IFN-gamma stimulated STAT3 (unknown origin) expressed in human HeLa cells after 6 hrs by luciferase reporter gene assay. Summed up:
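HeLa-STAT3-Luc cells stimulated with γIFN (20 IU/mL) with or without compounds for 6 h. PBS-washed cells lysed 15 min at room temperature and luciferase RLU measured. Values expressed as percent inhibition of IFN-γ-induced activity (taken as 100%). Mean of at least five independent experiments.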

Chain of Signal transducer and activator of transcription 3 (P40763 whole entry): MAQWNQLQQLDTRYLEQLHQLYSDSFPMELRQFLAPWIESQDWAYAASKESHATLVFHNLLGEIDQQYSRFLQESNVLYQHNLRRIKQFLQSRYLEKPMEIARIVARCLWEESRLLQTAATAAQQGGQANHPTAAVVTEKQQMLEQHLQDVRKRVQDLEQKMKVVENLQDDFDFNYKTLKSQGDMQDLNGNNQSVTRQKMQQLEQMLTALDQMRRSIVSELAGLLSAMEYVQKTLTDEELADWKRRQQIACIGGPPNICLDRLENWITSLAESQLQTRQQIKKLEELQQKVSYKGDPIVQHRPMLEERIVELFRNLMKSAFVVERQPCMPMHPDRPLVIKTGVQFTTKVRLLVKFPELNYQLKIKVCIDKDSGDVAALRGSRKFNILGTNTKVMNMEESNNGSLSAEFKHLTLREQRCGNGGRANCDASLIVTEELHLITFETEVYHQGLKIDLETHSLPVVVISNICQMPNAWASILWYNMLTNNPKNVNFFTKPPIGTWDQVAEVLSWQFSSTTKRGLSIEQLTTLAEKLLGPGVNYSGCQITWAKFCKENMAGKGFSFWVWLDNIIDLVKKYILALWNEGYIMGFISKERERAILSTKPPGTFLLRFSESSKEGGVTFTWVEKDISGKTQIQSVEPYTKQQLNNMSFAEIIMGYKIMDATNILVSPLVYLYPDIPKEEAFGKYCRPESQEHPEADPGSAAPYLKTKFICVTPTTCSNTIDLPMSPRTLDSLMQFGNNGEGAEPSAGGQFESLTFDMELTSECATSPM

Regarding `COC(=O)[C@]12CCC(C)(C)C[C@H]1C1=CC[C@@H]3[C@@]4(C)Cc5cnoc5C(C)(C)[C@@H]4CC[C@@]3(C)[C@]1(C)CC2`, the negative-log EC50 (pEC50) (as a rule, −log10 of the EC50, conventionally taken in molar units) in assay [1] is below 4.60. Besides, in assay [2], the pIC50 (commonly −log10 of the IC50, conventionally taken in molar units) is below 4.60.
`COC(=O)[C@]12CCC(C)(C)C[C@H]1C1=CC[C@@H]3[C@@]4(C)C=C(c5ccccc5)C(=O)C(C)(C)[C@@H]4CC[C@@]3(C)[C@]1(C)CC2`: the pEC50 in assay [1] is below 4.60. In addition, in assay [2], the pIC50 is below 4.60.
For `COC(=O)[C@]12CCC(C)(C)C[C@H]1C1=CC[C@@H]3[C@@]4(C)C=CC(=O)C(C)(C)[C@@H]4CC[C@@]3(C)[C@]1(C)CC2`, the pEC50 in assay [1] is below 4.60. Besides, the pIC50 in assay [2] was below 4.60.
`COC(=O)[C@]12CCC(C)(C)C[C@H]1C1=CC[C@@H]3[C@@]4(C)CC(C#N)=C(O)C(C)(C)[C@@H]4CC[C@@]3(C)[C@]1(C)CC2`: the pEC50 in assay [1] is below 4.60. This compound also gave a pIC50 in assay [2] below 4.60.
In assay [1], `COC(=O)[C@]12CCC(C)(C)C[C@H]1C1=CC[C@@H]3[C@@]4(C)C=C(C(=O)O)C(=O)C(C)(C)[C@@H]4CC[C@@]3(C)[C@]1(C)CC2` showed a pEC50 of 5.61. In assay [2], this compound gave a pIC50 of 4.59.
The like results for `COC(=O)[C@]12CCC(C)(C)C[C@H]1C1=CC[C@@H]3[C@@]4(C)C=C(Br)C(=O)C(C)(C)[C@@H]4CC[C@@]3(C)[C@]1(C)CC2` were, in that order, 4.94 and below 4.60.
In assay [2], `CC1(C)CC[C@]2(C(=O)O)CC[C@]3(C)C(=CC[C@@H]4[C@@]5(C)CC[C@H](O)C(C)(C)[C@@H]5CC[C@]43C)[C@@H]2C1` [Oleanolic acid (OA)(Compound 1)] gave a pIC50 below 4.30.
`COC(=O)C1=C[C@]2(C)[C@H]3CC=C4[C@@H]5CC(C)(C)CC[C@]5(C(=O)OC)CC[C@@]4(C)[C@]3(C)CC[C@H]2C(C)(C)C1=O` had a pEC50 in assay [1] below 4.60. In assay [2], this compound gave a pIC50 below 4.60.
As for `CCOC(=O)/C=C/C1=C[C@]2(C)[C@H]3CC=C4[C@@H]5CC(C)(C)CC[C@]5(C(=O)OC)CC[C@@]4(C)[C@]3(C)CC[C@H]2C(C)(C)C1=O`, the pEC50 in assay [1] was below 4.60. In assay [2], this compound showed a pIC50 below 4.60.
`COC(=O)[C@]12CCC(C)(C)C[C@H]1C1=CC[C@@H]3[C@@]4(C)C=C(C#N)C(=O)C(C)(C)[C@@H]4CC[C@@]3(C)[C@]1(C)CC2` had a pEC50 in assay [1] of 5.96.
As for `COC(=O)[C@]12CCC(C)(C)C[C@H]1C1=CC[C@@H]3[C@@]4(C)C=C(I)C(=O)C(C)(C)[C@@H]4CC[C@@]3(C)[C@]1(C)CC2`, in assay [1], the pEC50 was below 4.60. Further, in assay [2], the pIC50 was below 4.60.
`COC(=O)[C@]12CCC(C)(C)C[C@H]1C1=CC[C@@H]3[C@@]4(C)C=C(c5ccc(OC)cc5)C(=O)C(C)(C)[C@@H]4CC[C@@]3(C)[C@]1(C)CC2` had a pEC50 in assay [1] below 4.60. This compound also showed a pIC50 in assay [2] below 4.60.
`COC(=O)[C@]12CCC(C)(C)C[C@H]1[C@H]1C(=O)C=C3[C@@]4(C)C=C(C#N)C(=O)C(C)(C)[C@@H]4CC[C@@]3(C)[C@]1(C)CC2` [CDDO-Me, 2] showed a pEC50 in assay [1] of 7.22.
Turning to `COC(=O)[C@]12CCC(C)(C)C[C@H]1C1=CC[C@@H]3[C@@]4(C)CC(C=O)=C(O)C(C)(C)[C@@H]4CC[C@@]3(C)[C@]1(C)CC2`, in assay [1], the pEC50 is below 4.60. The compound further had a pIC50 in assay [2] below 4.60.
On to `COC(=O)[C@]12CCC(C)(C)C[C@H]1C1=CC[C@@H]3[C@@]4(C)C=C(OC(C)=O)C(=O)C(C)(C)[C@@H]4CC[C@@]3(C)[C@]1(C)CC2`, for which the pEC50 in assay [1] is below 4.60. The same compound gave a pIC50 in assay [2] below 4.60.
Regarding `COC(=O)[C@]12CCC(C)(C)C[C@H]1C1=CC[C@@H]3[C@@]4(C)CCC(=O)C(C)(C)[C@@H]4CC[C@@]3(C)[C@]1(C)CC2`, in assay [1], the pEC50 is below 4.60. This compound gave a pIC50 in assay [2] below 4.60.
With `COC(=O)[C@]12CCC(C)(C)C[C@H]1C1=CC[C@@H]3[C@@]4(C)C=C(C#Cc5ccccc5)C(=O)C(C)(C)[C@@H]4CC[C@@]3(C)[C@]1(C)CC2`, in assay [1], the pEC50 was below 4.60. In assay [2], this compound showed a pIC50 below 4.60.
Take `COC(=O)[C@]12CCC(C)(C)C[C@H]1C1=CC[C@@H]3[C@@]4(C)C=C(c5ccc(C#N)cc5)C(=O)C(C)(C)[C@@H]4CC[C@@]3(C)[C@]1(C)CC2`: the pEC50 in assay [1] is below 4.60. For the same compound, the pIC50 in assay [2] was below 4.60.
